Consider 36 compounds from ChEMBL document CHEMBL2021771, “Synthesis and biological activity of 2-aminothiazoles as novel inhibitors of PGE2 production in cells” (Bioorg Med Chem Lett, 2012).

The source made the active and inactive calls. No cut-off for these calls is given here.

The nature of experiment [1]: (§1) Inhibition of IL-1beta-induced PGE2 production in human HCA-7 cells at 1 uM after 72 hrs by EIA. It is filed as functional. Particulars: HCA-7, 72 h. In outline: (§2)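 Screen of HCA-7 cells at 1 μM compound (DMSO) with 10 ng/ml IL-1β in serum-free medium for 72 h, after overnight DMEM/10% FBS culture and 18 h serum starvation. Supernatant PGE2 quantified by EIA, expressed as % reduction of PGE2 level ± SD, n = 3.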

Experiment [2] can be described thus: Inhibition of IL-1beta-induced PGE2 production in human HCA-7 cells after 72 hrs by EIA. It is filed as functional, cell-based. To be noted: HCA-7, 72 h. In outline:
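HCA-7 cells seeded and incubated overnight in DMEM/10% FBS, then serum-starved 18 h. Stimulated with 10 ng/ml IL-1β plus increasing compound concentrations (DMSO) in serum-free medium for 72 h. Supernatant PGE2 measured by EIA.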

In experiment [3] the target is T1, Prostaglandin G/H synthase 2 (Homo sapiens, UniProt P35354).
T1 sequence (P35354 whole entry): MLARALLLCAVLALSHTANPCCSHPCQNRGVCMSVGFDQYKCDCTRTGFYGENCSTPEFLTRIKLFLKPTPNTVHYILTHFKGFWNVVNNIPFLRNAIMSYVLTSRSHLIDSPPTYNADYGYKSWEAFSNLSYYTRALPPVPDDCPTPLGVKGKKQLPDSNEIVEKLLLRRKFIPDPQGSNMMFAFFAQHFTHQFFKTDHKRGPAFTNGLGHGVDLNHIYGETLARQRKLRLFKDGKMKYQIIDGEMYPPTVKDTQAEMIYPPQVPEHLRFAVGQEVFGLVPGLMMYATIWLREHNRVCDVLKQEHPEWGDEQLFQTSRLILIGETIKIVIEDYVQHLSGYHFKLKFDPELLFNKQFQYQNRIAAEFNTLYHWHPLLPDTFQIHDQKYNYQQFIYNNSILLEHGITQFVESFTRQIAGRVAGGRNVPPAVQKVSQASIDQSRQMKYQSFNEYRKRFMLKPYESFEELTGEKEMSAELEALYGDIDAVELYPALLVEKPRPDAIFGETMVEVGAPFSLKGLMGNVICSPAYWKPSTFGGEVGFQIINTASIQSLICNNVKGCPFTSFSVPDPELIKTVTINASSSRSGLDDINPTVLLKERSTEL
Nature of the experiment: Inhibition of COX2 by fluorescence assay.

Experiment [4] concerns the target T2, Prostaglandin G/H synthase 2 (Homo sapiens) (UniProt P35354).
T2 sequence (whole entry): T1 sequence (P35354 whole entry)
To be noted: at 5 µM.

The next experiment deals with HCA-7. Described as §1. It is filed as functional. In outline:
as §2

Experiment [5] can be described thus: Antitumor activity against human HCA-7 cells xenografted in mouse at 200 mg/kg for 5 days relative to control. It is filed as functional.
The subject of the next experiment is SW837. Nature of the experiment: Antitumor activity against human SW837 cells xenografted in mouse at 200 mg/kg for 5 days relative to control. It is filed as functional.
A further experiment deals with A549. Kind of experiment: Antitumor activity against human A549 cells xenografted in mouse at 100 mg/kg for 10 days relative to control. Format: functional.

Consider `COc1ccc(-c2csc(Nc3ccc(Oc4ccccc4)cc3)n2)cc1`, for which the inhibition at 1 µM in experiment [1] was determined as 80.4%. Further, the EC50 in experiment [2] is 240 nM. Also, the IC50 in experiment [3] was greater than 5000 nM. In experiment [4], the inhibition came out at 40.8%.
`c1ccc(Oc2ccc(Nc3nc(-c4ccc(C5CCCCC5)cc4)cs3)cc2)cc1`: in experiment [1], the inhibition at 1 µM was determined as 41.6%.
With `COc1ccccc1-c1csc(Nc2ccc3c(c2)OCO3)n1`, the inhibition at 1 µM in experiment [1] came to 89%. For the same compound, in experiment [3], the IC50 came out at 930 nM. For the same compound, the inhibition in experiment [4] turned out to be 91.3%.
As to `Cc1nc(Nc2ccc(Oc3ccccc3)cc2)sc1C(C)O` (stereo not given), in experiment [1], the inhibition at 1 µM was determined as 80.4%. For the same compound, in experiment [2], the EC50 was determined as 90 nM. This compound had a 50% inhibitory concentration (IC50) in experiment [3] greater than 5000 nM.
`N#Cc1ccc(Nc2nc(-c3ccccc3)c(C(=O)c3ccccc3)s2)cc1`: the inhibition result in the experiment on HCA-7 was “inactive”.
With `COc1ccc(Nc2nc(-c3ccc(Cl)cc3)c(C)s2)cc1`, the inhibition at 1 µM in experiment [1] amounted to 89.3%. The compound further displayed an IC50 in experiment [3] greater than 5000 nM. In addition, the inhibition in experiment [4] stood at 12%.
Take `Clc1ccc(-c2csc(Nc3ccccc3)n2)cc1`: the inhibition at 1 µM in experiment [1] turned out to be 51%.
For the compound `N#Cc1ccc(Nc2nc(-c3ccc(Cl)cc3)cs2)cc1`, the inhibition at 1 µM in experiment [1] was found to be 23.1%.
With `CN(c1ccc(O)cc1)c1nc(-c2ccc(Cl)cc2)cs1`, in experiment [1], the inhibition at 1 µM came to 85.8%. In experiment [3], this compound returned an IC50 of 1080 nM. In experiment [4], the inhibition was determined as 84.2%.
Take `Clc1ccc(-c2csc(Nc3ccc4c(c3)OCO4)n2)cc1`: in experiment [1], the inhibition at 1 µM came out at 94.2%. For the same compound, the IC50 in experiment [3] is 840 nM. For the same compound, the inhibition in experiment [4] stood at 68.8%.
Regarding `CC(=O)c1sc(Nc2ccc3c(c2)OCO3)nc1C`, the inhibition at 1 µM in experiment [1] was found to be 25.3%.
With `Clc1ccccc1-c1csc(Nc2ccc3c(c2)OCO3)n1`, in experiment [1], the inhibition at 1 µM is 85.9%. Moreover, the half-inhibitory concentration (IC50) in experiment [3] turned out to be 910 nM. Moreover, the inhibition in experiment [4] was 84.8%.
Take `COc1ccc(Nc2nc(-c3ccccc3)c(C(=O)c3ccccc3)s2)cc1`: the inhibition entry in the experiment on HCA-7 is “inactive”.
As for `c1ccc(Oc2ccc(Nc3nc(-c4ccccc4)cs3)cc2)cc1`, in experiment [1], the inhibition at 1 µM stood at 79.6%. This compound returned an EC50 in experiment [2] of 330 nM. Besides, the half-inhibitory concentration (IC50) in experiment [3] is greater than 5000 nM. In addition, in experiment [4], the inhibition was determined as 31%.
In the case of `O=C(c1ccccc1)c1sc(Nc2ccc(Oc3ccccc3)cc2)nc1-c1ccccc1`, the inhibition at 1 µM in experiment [1] came out at 42%.
For `COc1cccc(Nc2nc(-c3ccc(Cl)cc3)cs2)c1`, in experiment [1], the inhibition at 1 µM is 78.3%. Moreover, the half-maximal inhibitory concentration (IC50) in experiment [3] is 1390 nM. Further, the inhibition in experiment [4] worked out at 55.1%.
On the same counts, the results for `CC(=O)c1sc(Nc2ccc(Oc3ccccc3)cc2)nc1C` are 87.9%, greater than 5000 nM and 28.9%.
Consider `COc1ccc(Nc2nc(-c3ccc(C)cc3)cs2)cc1`, for which, in experiment [1], the inhibition at 1 µM was found to be 37.3%.
In the case of `COc1ccc(Nc2nc(C)c(C(C)=O)s2)cc1`, the inhibition at 1 µM in experiment [1] came out at 58.5%.
`CCc1sc(Nc2ccc(OC)cc2)nc1C`: the inhibition at 1 µM in experiment [1] is 94.4%. Further, the concentration for a half-maximal effect (EC50) in experiment [2] worked out at 320 nM. In experiment [3], this compound came in with an IC50 greater than 5000 nM. Besides, the inhibition in experiment [4] was 49.3%.
As to `Clc1ccc(-c2csc(Nc3ccc(Oc4ccccc4)cc3)n2)cc1`, the inhibition at 1 µM in experiment [1] stood at 75.5%. The compound also returned a concentration giving a half-maximal response (EC50) in experiment [2] of 280 nM. The compound further returned a half-maximal inhibitory concentration (IC50) in experiment [3] greater than 10000 nM. In addition, the figures for the T/C (in experiment [5]; in the experiment on SW837; with A549) were 61%, 40% and 38%, respectively. Besides, in experiment [4], the inhibition was 32.1%.
Consider `c1ccc(Oc2ccc(Nc3nc(-c4ccc5ccccc5c4)cs3)cc2)cc1`, for which the inhibition at 1 µM in experiment [1] is 53.5%.
Turning to `c1ccc(-c2csc(Nc3ccc4c(c3)OCO4)n2)cc1`, the inhibition at 1 µM in experiment [1] was 98.2%. In experiment [3], this compound displayed a concentration for half-maximal inhibition (IC50) of 410 nM. In addition, in experiment [4], the inhibition came to 114%.
Regarding `Clc1ccc(-c2csc(Nc3cccc4ccccc34)n2)cc1`, the inhibition at 1 µM in experiment [1] was 51.4%.
`Fc1ccc(-c2csc(Nc3ccc(Oc4ccccc4)cc3)n2)cc1`: the inhibition at 1 µM in experiment [1] was 87.9%. The same compound had a concentration giving a half-maximal response (EC50) in experiment [2] of 120 nM. Also, the 50% inhibitory concentration (IC50) in experiment [3] is greater than 5000 nM. In addition, in experiment [4], the inhibition was 43.4%.
On to `COc1ccc(-c2csc(Nc3ccc4c(c3)OCO4)n2)cc1`, for which the inhibition at 1 µM in experiment [1] amounted to 96.2%. The compound further registered an IC50 in experiment [3] of 910 nM. In experiment [4], the inhibition turned out to be 94.4%.
As to `CC(=O)c1sc(Nc2ccccc2)nc1C`, the inhibition at 1 µM in experiment [1] stood at 29.9%.
For the compound `COc1cccc(-c2csc(Nc3ccc4c(c3)OCO4)n2)c1`, the inhibition at 1 µM in experiment [1] amounted to 94.4%. Besides, the IC50 in experiment [3] is 920 nM. Also, the inhibition in experiment [4] was found to be 86%.
In the case of `COc1cccc(-c2csc(Nc3ccc(Oc4ccccc4)cc3)n2)c1`, in experiment [1], the inhibition at 1 µM was determined as 88.9%. This compound also registered an EC50 in experiment [2] of 290 nM. In addition, in experiment [3], the 50% inhibitory concentration (IC50) is greater than 5000 nM. For the same compound, the inhibition in experiment [4] is 40.3%.
For the compound `O=C(c1ccccc1)c1sc(Nc2ccc3c(c2)OCO3)nc1-c1ccccc1`, in the experiment with HCA-7, the inhibition entry was “inactive”.
For the compound `COc1ccc(Nc2nc(-c3ccc(C)c(C)c3)cs2)cc1`, the inhibition at 1 µM in experiment [1] was determined as 73.9%. Further, in experiment [3], the midpoint of inhibition, the IC50, lay at 1200 nM. Further, the inhibition in experiment [4] came out at 69.3%.
On the same counts, the results for `CCc1sc(Nc2ccc(Oc3ccccc3)cc2)nc1C` are 87.1%, greater than 5000 nM and 41.3%.
`COc1ccc(Nc2nc(-c3ccc(OC)cc3)cs2)cc1`: in experiment [1], the inhibition at 1 µM amounted to 73.6%. The compound also registered an IC50 in experiment [3] of 1370 nM. Further, the inhibition in experiment [4] stood at 66.8%.
For the compound `CC(=O)c1sc(Nc2ccc(C#N)cc2)nc1C`, in experiment [1], the inhibition at 1 µM came to 22.4%.
Turning to `COc1ccccc1-c1csc(Nc2ccc(Oc3ccccc3)cc2)n1`, the inhibition at 1 µM in experiment [1] was 82%. In experiment [2], this compound registered an EC50 of 180 nM. The compound further returned an IC50 in experiment [3] greater than 5000 nM. Moreover, in experiment [4], the inhibition stood at 38.9%.
Turning to `COc1ccc(-c2csc(Nc3ccc(C)cc3)n2)cc1`, the inhibition at 1 µM in experiment [1] was 91.5%. The compound also showed a concentration for half-maximal inhibition (IC50) in experiment [3] of 810 nM. In addition, in experiment [4], the inhibition came to 73.1%.
